ChEMBL document CHEMBL5705899 (Biochem J, 2014)
The source made the active and inactive calls. No cut-off for these calls is given here.

Tests used:
[1] = target: Tyrosine-protein kinase FRK (Homo sapiens) (UniProt P42685); assay: Inhibition of human FRK at 1 uM using PolyEY as substrate in presence of 33P-ATP by ProQinase assay
[2] = target: Serine/threonine-protein kinase DCLK2 (Homo sapiens) (UniProt Q8N568); assay: Inhibition of human DCAMKL2 at 1 uM using RBER-CHKtide as substrate in presence of 33P-ATP by ProQinase assay
Sequence of Serine/threonine-protein kinase DCLK2 (Homo sapiens) (Q8N568 whole entry): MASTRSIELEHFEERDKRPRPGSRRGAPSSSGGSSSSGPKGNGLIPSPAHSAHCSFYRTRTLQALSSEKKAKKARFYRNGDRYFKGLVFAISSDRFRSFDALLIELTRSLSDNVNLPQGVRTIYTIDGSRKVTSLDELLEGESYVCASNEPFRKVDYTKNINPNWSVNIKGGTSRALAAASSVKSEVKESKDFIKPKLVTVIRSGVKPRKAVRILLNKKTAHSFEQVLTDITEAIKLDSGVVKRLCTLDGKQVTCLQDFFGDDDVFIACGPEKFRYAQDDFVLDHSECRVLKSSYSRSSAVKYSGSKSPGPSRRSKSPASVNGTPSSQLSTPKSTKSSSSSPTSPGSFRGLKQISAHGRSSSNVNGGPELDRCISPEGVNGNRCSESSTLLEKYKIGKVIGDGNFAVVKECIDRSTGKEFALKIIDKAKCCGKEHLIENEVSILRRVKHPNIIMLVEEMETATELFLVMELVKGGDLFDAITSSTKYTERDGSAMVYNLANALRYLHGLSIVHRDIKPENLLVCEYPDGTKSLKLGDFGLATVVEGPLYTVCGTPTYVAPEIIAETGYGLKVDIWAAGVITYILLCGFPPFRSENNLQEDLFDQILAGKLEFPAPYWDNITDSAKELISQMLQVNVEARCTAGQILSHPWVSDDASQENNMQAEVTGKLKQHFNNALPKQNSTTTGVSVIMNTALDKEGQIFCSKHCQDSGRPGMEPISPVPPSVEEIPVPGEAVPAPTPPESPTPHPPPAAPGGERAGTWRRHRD

U2OS [3] = assay: Inhibition of PI3K in human U2OS cells expressing GFP-PHAkt1 assessed as reduction in IGF-stimulated PtdIns(3,4,5)P3/PtdIns(3,4)P2 level […] at 1 uM pre incubated for 1 hr followed by IGF stimulation and measured after 15 mins by Alexa Fluor 488 staining based fluorescence microscopic analysis; format: subcellular; conditions: time 1.25 hrs
[4] = target: Dual specificity tyrosine-phosphorylation-regulated kinase 2 (Homo sapiens) (UniProt Q92630); assay: Inhibition of human DYRK2 at 1 uM using RBER-IRStide as substrate in presence of 33P-ATP by ProQinase assay
Sequence of Dual specificity tyrosine-phosphorylation-regulated kinase 2 (Homo sapiens) (Q92630 whole entry): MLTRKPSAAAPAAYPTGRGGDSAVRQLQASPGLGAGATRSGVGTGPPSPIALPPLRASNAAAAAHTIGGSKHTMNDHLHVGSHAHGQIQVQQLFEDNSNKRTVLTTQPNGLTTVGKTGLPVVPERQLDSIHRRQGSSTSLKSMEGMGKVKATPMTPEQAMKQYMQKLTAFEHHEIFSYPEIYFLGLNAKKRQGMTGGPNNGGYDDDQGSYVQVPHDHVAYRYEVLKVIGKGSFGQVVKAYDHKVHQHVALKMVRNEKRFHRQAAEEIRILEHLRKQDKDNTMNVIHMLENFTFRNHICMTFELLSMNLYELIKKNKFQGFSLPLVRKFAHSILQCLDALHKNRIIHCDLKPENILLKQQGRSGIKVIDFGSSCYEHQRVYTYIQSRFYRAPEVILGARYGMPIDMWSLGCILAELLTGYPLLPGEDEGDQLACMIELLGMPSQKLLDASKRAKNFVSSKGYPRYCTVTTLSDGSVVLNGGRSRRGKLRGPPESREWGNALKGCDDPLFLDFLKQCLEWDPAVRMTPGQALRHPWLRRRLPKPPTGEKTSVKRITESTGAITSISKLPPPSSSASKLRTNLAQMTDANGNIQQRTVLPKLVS

[5] = target: Ribosomal protein S6 kinase alpha-2 (Homo sapiens) (UniProt Q15349); assay: Inhibition of human RPS6KA2 at 1 uM using bio-4xCHKT as substrate in presence of 33P-ATP by ProQinase assay
[6] = target: Angiopoietin-1 receptor (Homo sapiens) (UniProt Q02763); assay: Inhibition of human TIE2 at 1 uM using polyEY as substrate in presence of 33P-ATP by ProQinase assay
[7] = target: Tyrosine-protein kinase Yes (Homo sapiens) (UniProt P07947); assay: Inhibition of human YES at 1 uM using polyEY as substrate in presence of 33P-ATP by ProQinase assay
Sequence of Tyrosine-protein kinase Yes (Homo sapiens) (P07947 2-543 limits assumed): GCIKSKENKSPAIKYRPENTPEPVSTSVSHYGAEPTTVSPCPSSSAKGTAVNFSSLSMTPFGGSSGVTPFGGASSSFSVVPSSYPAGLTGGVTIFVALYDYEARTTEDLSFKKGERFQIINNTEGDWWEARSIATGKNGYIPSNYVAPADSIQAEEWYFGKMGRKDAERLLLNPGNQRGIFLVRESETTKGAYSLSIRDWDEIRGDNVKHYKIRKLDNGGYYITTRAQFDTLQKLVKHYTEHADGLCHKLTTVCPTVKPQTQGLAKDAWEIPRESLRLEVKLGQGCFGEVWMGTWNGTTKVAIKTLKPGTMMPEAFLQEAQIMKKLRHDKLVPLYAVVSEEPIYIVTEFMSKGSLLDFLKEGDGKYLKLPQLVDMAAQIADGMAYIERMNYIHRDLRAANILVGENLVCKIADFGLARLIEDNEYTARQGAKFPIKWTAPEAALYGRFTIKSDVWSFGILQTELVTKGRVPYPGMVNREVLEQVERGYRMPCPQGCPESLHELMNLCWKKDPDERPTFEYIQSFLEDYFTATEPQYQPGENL

[8] = target: Mitogen-activated protein kinase kinase kinase kinase 2 (Homo sapiens) (UniProt Q12851); assay: Inhibition of human MAP4K2 at 1 uM using 3xChocktide-PKC as substrate in presence of 33P-ATP by ProQinase assay
[9] = target: Mitogen-activated protein kinase kinase kinase 11 (Homo sapiens) (UniProt Q16584); assay: Inhibition of recombinant human N-terminal GST-tagged MLK3 (96 to 386 residues) expressed in baculovirus infected Sf21 cells assessed as remaining activity at 1 uM using MBP as substrate incubated for 30 mins in presence of [gamma-33P]ATP by filter binding method relative to control
[10] = target: Serine/threonine-protein kinase Nek1 (Homo sapiens) (UniProt Q96PY6); assay: Inhibition of human NEK1 at 1 uM using RBER-CHKtide as substrate in presence of 33P-ATP by ProQinase assay
[11] = target: Tyrosine-protein kinase BTK (Homo sapiens) (UniProt Q06187); assay: Inhibition of human BTK at 1 uM using polyEY as substrate in presence of 33P-ATP by ProQinase assay
[12] = target: Serine/threonine-protein kinase 26 (Homo sapiens) (UniProt Q9P289); assay: Inhibition of human MST4 at 1 uM using RB-CTF as substrate in presence of 33P-ATP by ProQinase assay
Sequence of Serine/threonine-protein kinase 26 (Homo sapiens) (Q9P289 2-416 limits assumed): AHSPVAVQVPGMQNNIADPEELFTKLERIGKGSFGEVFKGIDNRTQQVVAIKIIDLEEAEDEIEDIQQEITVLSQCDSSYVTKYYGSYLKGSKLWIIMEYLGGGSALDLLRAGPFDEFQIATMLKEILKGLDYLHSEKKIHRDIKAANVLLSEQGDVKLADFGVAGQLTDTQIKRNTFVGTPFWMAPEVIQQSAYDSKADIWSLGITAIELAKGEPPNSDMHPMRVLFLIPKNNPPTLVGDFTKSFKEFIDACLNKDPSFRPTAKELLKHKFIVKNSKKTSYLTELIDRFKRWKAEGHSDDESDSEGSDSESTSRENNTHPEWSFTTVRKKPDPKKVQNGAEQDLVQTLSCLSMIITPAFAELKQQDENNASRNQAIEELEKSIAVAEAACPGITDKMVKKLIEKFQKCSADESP

[13] = target: Eukaryotic translation initiation factor 2-alpha kinase 1 (Homo sapiens) (UniProt Q9BQI3); assay: Inhibition of human HRI at 1 uM using casein as substrate in presence of 33P-ATP by ProQinase assay
[14] = target: TGF-beta receptor type-2 (Homo sapiens) (UniProt P37173); assay: Inhibition of human TGFBR2 at 1 uM using RB-S6P as substrate in presence of 33P-ATP by ProQinase assay
Sequence of TGF-beta receptor type-2 (Homo sapiens) (P37173 whole entry, the tested form may be a part): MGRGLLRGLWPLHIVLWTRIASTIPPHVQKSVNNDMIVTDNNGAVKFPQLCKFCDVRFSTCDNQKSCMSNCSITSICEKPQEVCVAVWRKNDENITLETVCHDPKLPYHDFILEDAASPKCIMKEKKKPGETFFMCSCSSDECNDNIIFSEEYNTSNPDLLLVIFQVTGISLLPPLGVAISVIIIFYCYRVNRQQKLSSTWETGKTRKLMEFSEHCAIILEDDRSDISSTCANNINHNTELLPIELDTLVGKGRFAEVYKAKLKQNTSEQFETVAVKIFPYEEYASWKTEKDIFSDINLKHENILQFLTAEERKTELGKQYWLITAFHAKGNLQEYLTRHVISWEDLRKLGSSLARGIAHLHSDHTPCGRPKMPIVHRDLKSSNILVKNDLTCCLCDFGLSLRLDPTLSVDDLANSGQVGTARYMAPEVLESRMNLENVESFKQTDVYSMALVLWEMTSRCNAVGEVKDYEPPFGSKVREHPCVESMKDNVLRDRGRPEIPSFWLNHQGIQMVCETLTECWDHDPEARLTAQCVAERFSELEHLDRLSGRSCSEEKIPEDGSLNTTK

[15] = target: MAP kinase-activated protein kinase 5 (Homo sapiens) (UniProt Q8IW41); assay: Inhibition of recombinant human His6-tagged PRAK (1 to 471 residues) expressed in baculovirus infected Sf21 cells assessed as remaining activity at 1 uM using phosphorylase b peptide as substrate incubated for 30 mins in presence of [gamma-33P]ATP by filter binding method relative to control
[16] = target: Serine/threonine-protein kinase PAK 6 (Homo sapiens) (UniProt Q9NQU5); assay: Inhibition of human PAK6 at 1 uM using bio-4xCHKT as substrate in presence of 33P-ATP by ProQinase assay
[17] = target: Casein kinase II subunit alpha' (Homo sapiens) (UniProt P19784); assay: Inhibition of human CK2alpha2 at 1 uM using casein as substrate in presence of 33P-ATP by ProQinase assay
Sequence of Casein kinase II subunit alpha' (Homo sapiens) (P19784 whole entry, looked up): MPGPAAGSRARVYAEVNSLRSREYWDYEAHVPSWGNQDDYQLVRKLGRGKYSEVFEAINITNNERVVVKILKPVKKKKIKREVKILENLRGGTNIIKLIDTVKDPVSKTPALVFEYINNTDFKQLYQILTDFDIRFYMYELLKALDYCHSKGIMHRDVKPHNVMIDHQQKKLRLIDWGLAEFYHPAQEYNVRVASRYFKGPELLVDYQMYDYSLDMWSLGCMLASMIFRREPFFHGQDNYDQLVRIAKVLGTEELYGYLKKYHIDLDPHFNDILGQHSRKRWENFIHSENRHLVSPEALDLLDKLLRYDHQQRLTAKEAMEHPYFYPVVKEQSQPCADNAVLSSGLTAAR

[18] = target: Tyrosine-protein kinase Mer (Homo sapiens) (UniProt Q12866); assay: Inhibition of human MERTK at 1 uM using polyEY as substrate in presence of 33P-ATP by ProQinase assay
[19] = target: G protein-coupled receptor kinase 5 (Homo sapiens) (UniProt P34947); assay: Inhibition of human GRK5 at 1 uM using casein as substrate in presence of 33P-ATP by ProQinase assay
U2OS [20] = assay: Inhibition of PI3K in human U2OS cells expressing FLAG-tagged SGK3 assessed as reduction in AKT phosphorylation at S473 residues at 0.01 to 1 uM 1 hr by immunoblot analysis; format: cell-based; conditions: dose 0.01-1 µM
Method in brief: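 Flp-In T-REx U2OS cells were grown in McCoy medium with 10% FBS. Expression of C-terminally FLAG-tagged full-length SGK3 was induced with 0.01 mg/ml doxycycline for 24 h. Cells were treated with inhibitor for 1 h and lysed in phosphatase-inhibitor buffer. Lysates were cleared at 16000 g for 10 min at 4°C, protein was measured by Bradford, and phosphorylation was read by immunoblot with ECL detection.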

[21] = target: Ribosomal protein S6 kinase beta-2 (Homo sapiens) (UniProt Q9UBS0); assay: Inhibition of human S6K-beta at 1 uM using RBER-CHKtide as substrate in presence of 33P-ATP by ProQinase assay
Sequence of Ribosomal protein S6 kinase beta-2 (Homo sapiens) (Q9UBS0 whole entry): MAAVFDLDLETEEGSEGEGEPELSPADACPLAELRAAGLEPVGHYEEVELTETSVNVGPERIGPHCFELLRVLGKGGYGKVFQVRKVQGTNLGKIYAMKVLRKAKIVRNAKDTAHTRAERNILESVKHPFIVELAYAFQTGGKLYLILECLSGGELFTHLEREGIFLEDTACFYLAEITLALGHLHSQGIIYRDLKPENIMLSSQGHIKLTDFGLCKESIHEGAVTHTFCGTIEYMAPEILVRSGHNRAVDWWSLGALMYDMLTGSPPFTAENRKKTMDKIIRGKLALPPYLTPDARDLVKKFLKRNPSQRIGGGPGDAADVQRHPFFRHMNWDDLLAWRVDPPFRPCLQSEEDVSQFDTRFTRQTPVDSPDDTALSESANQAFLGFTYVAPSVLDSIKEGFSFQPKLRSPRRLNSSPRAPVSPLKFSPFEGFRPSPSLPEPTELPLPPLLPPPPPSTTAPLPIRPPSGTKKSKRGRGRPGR

[22] = test system: Serine/threonine-protein kinase Sgk1 (Homo sapiens), O00141 [S422D]; conditions: Sf21, dose 1.0 µM, time 30.0 min
Sequence of Serine/threonine-protein kinase Sgk1 (Homo sapiens), O00141 [S422D] (O00141 whole entry S422D): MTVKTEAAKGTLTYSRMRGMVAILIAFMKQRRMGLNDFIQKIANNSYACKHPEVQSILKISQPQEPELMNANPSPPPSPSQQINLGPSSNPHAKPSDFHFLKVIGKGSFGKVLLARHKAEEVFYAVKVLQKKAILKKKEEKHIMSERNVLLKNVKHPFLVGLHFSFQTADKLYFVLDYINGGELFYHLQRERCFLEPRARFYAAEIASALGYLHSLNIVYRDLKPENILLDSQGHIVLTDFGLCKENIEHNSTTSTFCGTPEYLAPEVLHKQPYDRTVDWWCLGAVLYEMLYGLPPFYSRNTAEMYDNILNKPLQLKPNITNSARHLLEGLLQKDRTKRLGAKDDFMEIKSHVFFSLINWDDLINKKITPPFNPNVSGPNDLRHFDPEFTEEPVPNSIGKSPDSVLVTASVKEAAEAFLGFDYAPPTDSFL

[23] = target: Platelet-derived growth factor receptor alpha (Homo sapiens) (UniProt P16234); assay: Inhibition of human PDGFRalpha at 1 uM using Poly(Ala,Glu,Lys,Tyr) as substrate in presence of 33P-ATP by ProQinase assay
[24] = target: Homeodomain-interacting protein kinase 2 (Homo sapiens) (UniProt Q9H2X6); assay: Inhibition of recombinant human N-terminal GST-tagged HIPK2 (165 to 564 residues) expressed in Escherichia coli assessed as remaining activity at 1 uM using MBP as substrate incubated for 30 mins in presence of [gamma-33P]ATP by filter binding method relative to control
[25] = target: Receptor-interacting serine/threonine-protein kinase 2 (Homo sapiens) (UniProt O43353); assay: Inhibition of human RIPK2 at 1 uM using RBER-CHKtide as substrate in presence of 33P-ATP by ProQinase assay
[26] = target: Ephrin type-A receptor 4 (Homo sapiens) (UniProt P54764); assay: Inhibition of recombinant human N-terminal GST-tagged EPHA4 (570 to 986 residues) expressed in Escherichia coli assessed as remaining activity at 1 uM using Poly (Glu,Tyr) as substrate incubated for 30 mins in presence of [gamma-33P]ATP by filter binding method relative to control

Sequence of Tyrosine-protein kinase FRK (Homo sapiens) (P42685 whole entry): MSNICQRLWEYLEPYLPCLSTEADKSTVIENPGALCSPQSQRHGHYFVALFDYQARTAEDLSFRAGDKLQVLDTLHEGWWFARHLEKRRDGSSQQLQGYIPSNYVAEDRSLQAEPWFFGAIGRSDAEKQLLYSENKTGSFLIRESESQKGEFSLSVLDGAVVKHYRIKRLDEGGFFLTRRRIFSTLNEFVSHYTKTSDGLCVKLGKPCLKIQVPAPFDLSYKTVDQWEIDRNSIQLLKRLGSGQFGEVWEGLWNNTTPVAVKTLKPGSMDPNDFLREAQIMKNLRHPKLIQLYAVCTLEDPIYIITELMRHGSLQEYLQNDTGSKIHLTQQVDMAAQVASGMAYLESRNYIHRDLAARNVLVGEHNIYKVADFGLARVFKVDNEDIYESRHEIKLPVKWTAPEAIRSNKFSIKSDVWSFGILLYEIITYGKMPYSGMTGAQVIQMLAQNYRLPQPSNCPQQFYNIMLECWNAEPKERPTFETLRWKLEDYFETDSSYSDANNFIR

`CC(C)(O)CNc1ncc(-c2ccnc(Nc3ccnc(Cl)c3)n2)c(CC2CC2)n1` was tested. Which inhibition [1] did it give?
Its inhibition is “inactive”.

What about the inhibition [2] of the same compound?
The inhibition was “inactive”.

And the inhibition (U2OS [3])?
Its inhibition is “inactive”.

What about the inhibition [4] of the same compound?
Its inhibition is “inactive”.

And the inhibition [5]?
The inhibition was “inactive”.

What about the inhibition [6] of the same compound?
Its inhibition is “inactive”.

What about the inhibition [7] of the same compound?
Its inhibition is “inactive”.

What about the inhibition [8] of the same compound?
Its inhibition is “inactive”.

What about the Activity [9] of the same compound?
The Activity was 129%.

What about the inhibition [10] of the same compound?
The inhibition was “inactive”.

And the inhibition [11]?
Its inhibition is “inactive”.

What about the inhibition [12] of the same compound?
Its inhibition is “inactive”.

What about the inhibition [13] of the same compound?
Its inhibition is “inactive”.

What about the inhibition [14] of the same compound?
The inhibition was “inactive”.

And the Activity [15]?
The Activity was 105%.

What about the inhibition [16] of the same compound?
Its inhibition is “inactive”.

What about the inhibition [17] of the same compound?
Its inhibition is “inactive”.

And the inhibition [18]?
Its inhibition is “inactive”.

And the inhibition [19]?
Its inhibition is “inactive”.

What about the inhibition (U2OS [20]) of the same compound?
Its inhibition is “inactive”.

And the inhibition [21]?
The inhibition was “inactive”.

And the Activity [22]?
The Activity was 108%.

And the inhibition [23]?
Its inhibition is “inactive”.

What about the Activity [24] of the same compound?
Its Activity is 96%.

What about the inhibition [25] of the same compound?
The inhibition was “inactive”.

What about the Activity [26] of the same compound?
The Activity was 93%.
